What was measured:
Type in all cases: functional
[1] = tested on: HOP-92; experiment: Growth inhibition of human HOP92 cells assessed as cell growth at 10 '-7 M after 48 hrs by sulforhodamine B assay; conditions: HOP-92, 48 h, read-out: Activity
[2] = Growth inhibition of human EKVX cells assessed as cell growth at 10 '-7 M after 48 hrs by sulforhodamine B assay; conditions: read-out: Activity
[3] = tested on: HT-29; experiment: Growth inhibition of human HT-29 cells assessed as growth inhibition at 10 uM after 48 hrs by sulforhodamine B assay; conditions: HT-29, 48 h, read-out: GI
[4] = tested on: SNB-19; experiment: Growth inhibition of human SNB19 cells assessed as growth inhibition at 10 uM after 48 hrs by sulforhodamine B assay; conditions: SNB-19, 48 h, read-out: GI
[5] = Growth inhibition of human NCI-ADR-RES cells assessed as cell growth at 10 '-5 M after 48 hrs by sulforhodamine B assay; conditions: read-out: Activity
[6] = tested on: SF-539; experiment: Growth inhibition of human SF539 cells assessed as cell growth at 10 '-4 M after 48 hrs by sulforhodamine B assay; conditions: SF-539, 48 h, read-out: Activity
[7] = tested on: PC-3; experiment: Growth inhibition of human PC3 cells assessed as cell growth at 10 '-8 M after 48 hrs by sulforhodamine B assay; conditions: PC-3, 48 h, read-out: Activity
[8] = tested on: OVCAR-4; experiment: Growth inhibition of human OVCAR4 cells assessed as cell growth at 10 '-4 M after 48 hrs by sulforhodamine B assay; conditions: OVCAR-4, 48 h, read-out: Activity
[9] = tested on: SK-OV-3; experiment: Growth inhibition of human SKOV3 cells assessed as cell growth at 10 '-7 M after 48 hrs by sulforhodamine B assay; conditions: SK-OV-3, 48 h, read-out: Activity
[10] = tested on: TK-10; experiment: Growth inhibition of human TK10 cells assessed as growth inhibition at 10 uM after 48 hrs by sulforhodamine B assay; conditions: TK-10, 48 h, read-out: GI
[11] = tested on: OVCAR-5; experiment: Growth inhibition of human OVCAR5 cells assessed as cell growth at 10 '-4 M after 48 hrs by sulforhodamine B assay; conditions: OVCAR-5, 48 h, read-out: Activity
[12] = tested on: UACC-62; experiment: Growth inhibition of human UACC62 cells assessed as cell growth at 10 '-4 M after 48 hrs by sulforhodamine B assay; conditions: UACC-62, 48 h, read-out: Activity
[13] = tested on: SR; experiment: Growth inhibition of human SR cells assessed as cell growth at 10 '-8 M after 48 hrs by sulforhodamine B assay; conditions: read-out: Activity
[14] = tested on: RXF 393; experiment: Growth inhibition of human RXF393 cells assessed as cell growth at 10 '-7 M after 48 hrs by sulforhodamine B assay; conditions: RXF 393, 48 h, read-out: Activity
[15] = tested on: NCI-H226; experiment: Growth inhibition of human NCI-H226 cells assessed as growth inhibition at 10 uM after 48 hrs by sulforhodamine B assay; conditions: NCI-H226, 48 h, read-out: GI
[16] = tested on: UACC-257; experiment: Growth inhibition of human UACC257 cells assessed as cell growth at 10 '-4 M after 48 hrs by sulforhodamine B assay; conditions: UACC-257, 48 h, read-out: Activity
[17] = tested on: Malme-3M; experiment: Growth inhibition of human MALME-3M cells assessed as cell growth at 10 '-8 M after 48 hrs by sulforhodamine B assay; conditions: read-out: Activity
[18] = tested on: MDA-MB-231; experiment: Growth inhibition of human MDA-MB-231 cells assessed as cell growth at 10 '-5 M after 48 hrs by sulforhodamine B assay; conditions: MDA-MB-231, 48 h, read-out: Activity
[19] = tested on: COLO 205; experiment: Growth inhibition of human COLO205 cells assessed as cell growth at 10 '-8 M after 48 hrs by sulforhodamine B assay; conditions: COLO 205, 48 h, read-out: Activity
[20] = tested on: SW-620; experiment: Growth inhibition of human SW620 cells after 48 hrs by sulforhodamine B assay; conditions: SW-620, 48 h
[21] = Growth inhibition of human NCI-ADR-RES cells assessed as cell growth at 10 '-4 M after 48 hrs by sulforhodamine B assay; conditions: read-out: Activity
[22] = tested on: U-251; experiment: Growth inhibition of human U251 cells after 48 hrs by sulforhodamine B assay; conditions: U-251, 48 h
[23] = tested on: SN12C; experiment: Growth inhibition of human SN12C cells assessed as cell growth at 10 '-5 M after 48 hrs by sulforhodamine B assay; conditions: read-out: Activity
[24] = tested on: COLO 205; experiment: Growth inhibition of human COLO205 cells assessed as cell growth at 10 '-5 M after 48 hrs by sulforhodamine B assay; conditions: COLO 205, 48 h, read-out: Activity
How it was run: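 In the same five-dose SRB screen (48 h, 37 °C, 5% CO2), percentage growth was computed at each concentration from time-zero (Tz), control (C) and treated (Ti) absorbances. The formula was [(Ti−Tz)/(C−Tz)]×100 when Ti ≥ Tz, or [(Ti−Tz)/Tz]×100 when Ti < Tz.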

[25] = tested on: SK-MEL-2; experiment: Growth inhibition of human SK-MEL-2 cells assessed as cell growth at 10 '-8 M after 48 hrs by sulforhodamine B assay; conditions: SK-MEL-2, 48 h, read-out: Activity
[26] = tested on: HOP-62; experiment: Growth inhibition of human HOP62 cells assessed as cell growth at 10 '-7 M after 48 hrs by sulforhodamine B assay; conditions: HOP-62, 48 h, read-out: Activity
[27] = tested on: SF-295; experiment: Growth inhibition of human SF295 cells after 48 hrs by sulforhodamine B assay; conditions: SF-295, 48 h
[28] = tested on: OVCAR-4; experiment: Growth inhibition of human OVCAR4 cells assessed as cell growth at 10 '-8 M after 48 hrs by sulforhodamine B assay; conditions: OVCAR-4, 48 h, read-out: Activity
[29] = tested on: DU-145; experiment: Growth inhibition of human DU145 cells assessed as cell growth at 10 '-4 M after 48 hrs by sulforhodamine B assay; conditions: DU-145, 48 h, read-out: Activity
[30] = tested on: SNB-75; experiment: Growth inhibition of human SNB75 cells after 48 hrs by sulforhodamine B assay; conditions: SNB-75, 48 h, read-out: LD50 (the source's name)
[31] = tested on: SK-MEL-28; experiment: Growth inhibition of human SK-MEL-28 cells after 48 hrs by sulforhodamine B assay; conditions: SK-MEL-28, 48 h
[32] = tested on: HT-29; experiment: Growth inhibition of human HT-29 cells assessed as cell growth at 10 '-5 M after 48 hrs by sulforhodamine B assay; conditions: HT-29, 48 h, read-out: Activity
[33] = read-out: LD50 (the source's name)

`Cc1cc(=O)oc2cc(OCCn3c(C)nn(-c4ccc(Cl)cc4)c3=O)ccc12` showed a growth at 0.1 µM [1] of 83%, a growth at 0.1 µM [2] of 90% and an inhibition of growth at 10 µM [3] of 99.3%. The inhibition of growth at 10 µM [4] was 45.5%, the growth at 10 µM [5] was 10% and the growth at 100 µM [6] was -12%. For the same compound, the growth at 0.01 µM [7] was 97%, the growth at 100 µM [8] was 40% and the growth at 0.1 µM [9] was 103%. For the same compound, the inhibition of growth at 10 µM [10] was 40.4%, the growth at 100 µM [11] was 45% and the growth at 100 µM [12] was 30%. For the same compound, the growth at 0.01 µM [13] was 101%, the growth at 0.1 µM [14] was 90% and the inhibition of growth at 10 µM [15] was 49.9%. It also gave a growth at 100 µM [16] of 53%, a growth at 0.01 µM [17] of 105% and a growth at 10 µM [18] of 42%. The growth at 0.01 µM [19] was 102%, the GI50 [20] was 2200 nM and the TGI [20] was over 1000 nM. The CC50 [20, 33] was over 1000 nM, the growth at 100 µM [21] was 2% and the GI50 [22] was 4180 nM. It also gave a TGI [22] of 7230 nM, a CC50 [22, 33] of over 1000 nM and a growth at 10 µM [23] of 39%. For the same compound, the growth at 10 µM [24] was -14%, the growth at 0.01 µM [25] was 104% and the growth at 0.1 µM [26] was 103%. For the same compound, the GI50 [27] was 4730 nM, the TGI [27] was over 1000 nM and the CC50 [27, 33] was over 1000 nM. It also gave a growth at 0.01 µM [28] of 100%, a growth at 100 µM [29] of 10% and a CC50 [30] of over 1000 nM. The GI50 [31] was 3130 nM, the TGI [31] was over 1000 nM and the CC50 [31, 33] was over 1000 nM. The growth at 10 µM [32] was 14%.
